Data: ChEMBL document CHEMBL1212711, “Mechanistic and functional insights into fatty acid activation in Mycobacterium tuberculosis” (Nat Chem Biol, 2009)
Values after ≈ are worked out from the molar mass of the structure shown. Active and inactive are the calls of the source. No cut-off for these calls is given here.

Tests used:
[1] = system: Mycobacterium tuberculosis H37Rv; assay: Activity at Mycobacterium tuberculosis H37Rv FACL19 assessed as acy-CoA formation by radio-TLC assay
[2] = system: Mycobacterium tuberculosis H37Rv; assay: Activity at Mycobacterium tuberculosis H37Rv FAAL28 assessed as conversion of lauroyl-AMP to lauryl-CoA by radio-TLC assay
[3] = (§1) Inhibition of Mycobacterium tuberculosis H37Rv FAAL19
Summary of the method: (§2)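 Purified enzyme pre-incubated with increasing LAMS concentrations, then activity measured by radio-TLC acyl-adenylation assay. Dose-response data fitted to the Morrison tight-binding equation using enzyme concentration to obtain apparent Ki.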

[4] = (§3) Inhibition of Mycobacterium tuberculosis H37Rv FACL28; summary of the method: as §2
[5] = system: Rhodococcus sp.; assay: Activity at Rhodococcus sp. FAAL expressed in Escherichia coli assessed as palmitoyl-CoA formation at 1 mM by TLC method
Summary of the method: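 Recombinant Rhodococcus ro_4064 protein expressed in E. coli, assayed cell-free with palmitic acid as substrate, with or without 1 mM CoASH. Products separated by TLC and detected by autoradiography.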

[6] = system: Mycobacterium tuberculosis H37Rv; assay: as §1; conditions: TDE = time-dependent effect; summary of the method: as §2
[7] = system: Mycobacterium tuberculosis H37Rv; assay: as §3; conditions: TDE = time-dependent effect; summary of the method: as §2
[8] = system: Mycobacterium tuberculosis; assay: Antimicrobial activity against Mycobacterium tuberculosis H37Rv assessed as concentration required for 100-fold reduction in bacterial CFU; format: functional
Summary of the method: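 H37Rv culture serially diluted and plated on Middlebrook 7H10 agar with OADC containing various concentrations of the acyl-AMS analogue. Colonies counted after two weeks at 37°C. MIC is the concentration giving a 10^2-fold CFU reduction.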

[9] = system: Mycobacterium tuberculosis; assay: Antimicrobial activity against Mycobacterium tuberculosis MC2 assessed as concentration required for 100-fold reduction in bacterial CFU; format: functional
Summary of the method: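 Susceptibility followed by CFU counts on plates containing various inhibitor concentrations. MIC99 is taken as the concentration causing a 10^2 reduction in colony forming units.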

[10] = system: Mycobacterium tuberculosis; assay: Antimicrobial activity against Mycobacterium tuberculosis H37Rv assessed decrease in mycolic acid biosynthesis by [14C]-acetate incorporation assay; format: functional, organism-based
Summary of the method: (§4)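 Mid-log H37Rv cultures (10 ml) given 5 μCi ^14C-propionate (methylated lipids) or ^14C-acetate (fatty/mycolic acids) plus various LAMS concentrations. Incubated 16 h at 37°C. Mycolic acids and total extractable lipids then analysed.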

[11] = system: Mycobacterium tuberculosis; assay: Antimicrobial activity against Mycobacterium tuberculosis H37Rv assessed decrease in fatty acid biosynthesis by [14C]-acetate incorporation assay; format: functional, organism-based; summary of the method: as §4
[12] = system: Mycobacterium tuberculosis; assay: Antimicrobial activity against Mycobacterium tuberculosis H37Rv assessed decrease in PDIM biosynthesis by [14C]propionate incorporation assay; format: functional, organism-based; summary of the method: as §4
[13] = system: Mycobacterium tuberculosis; assay: Antimicrobial activity against Mycobacterium tuberculosis H37Rv assessed decrease in SL-1 biosynthesis by [14C]propionate incorporation assay; format: functional, organism-based; summary of the method: as §4
[14] = system: Mycobacterium tuberculosis; assay: Antimicrobial activity against Mycobacterium tuberculosis H37Rv assessed as degeneration of lipid layer in cell wall by transmission electron microscopy; format: functional, organism-based
[15] = system: Mycobacterium tuberculosis; assay: Antimicrobial activity against Mycobacterium tuberculosis H37Rv assessed as reduction in appearance of dense granular cytoplasm by transmission electron microscopy; format: functional, organism-based
[16] = system: Mycobacterium tuberculosis; assay: Antimicrobial activity against Mycobacterium tuberculosis H37Rv assessed as occurrence of irregular cell shape by transmission electron microscopy; format: functional, organism-based
[17] = system: Mycobacterium tuberculosis H37Rv; assay: Stabilization of Mycobacterium tuberculosis H37Rv FAAL28 assessed as protection against proteolysis
Summary of the method: (§5)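 Limited tryptic proteolysis of purified protein in the presence of increasing LAMS concentrations. Protection from fragmentation taken as a sign of binding-induced conformational change.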

[18] = system: Mycobacterium tuberculosis H37Rv; assay: Stabilization of Mycobacterium tuberculosis H37Rv FACL19 assessed as protection against proteolysis; summary of the method: as §5
[19] = system: Mycobacterium tuberculosis H37Rv; assay: Binding affinity to Mycobacterium tuberculosis H37Rv FACL28 assessed as noncovalent protein-ligand interaction by mass spectroscopy
Summary of the method: (§6)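 Purified enzyme–inhibitor (EI*) complex extracted with ethyl acetate. Released acyl-AMS detected by mass spectrometry to test for non-covalent versus covalent binding.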

[20] = system: Mycobacterium tuberculosis H37Rv; assay: Binding affinity to Mycobacterium tuberculosis H37Rv FAAL19 assessed as noncovalent protein-ligand interaction by mass spectroscopy; summary of the method: as §6
[21] = system: Mycobacterium tuberculosis; assay: Antimicrobial activity against Mycobacterium tuberculosis H37Rv assessed as degeneration of peptidoglycan layer in cell wall by transmission electron microscopy; format: functional, organism-based

Q: Which results are given for `CC(C)(COP(=O)(O)OP(=O)(O)OC[C@H]1O[C@@H](n2cnc3c(N)ncnc32)[C@H](O)[C@@H]1OP(=O)(O)O)[C@@H](O)C(=O)NCCC(=O)NCCS` [COENZYME_A]?
A: Activity [1]: Active; Activity [2]: inactive; IC50 [3]: 1250 nM; Ki ([3]; read-out: Ki(app)): 4.9 µM; IC50 [4]: 1200 nM; Activity [5]: inactive

Q: Which inhibition [6] does the source give for `CCCCCCCCCCCC(=O)NS(=O)(=O)OC[C@H]1O[C@@H](n2cnc3c(N)ncnc32)[C@H](O)[C@@H]1O` here?
A: Its inhibition is “tde”.

Q: What about the inhibition [7] of the same compound?
A: The inhibition was “tde”.

Q: What about the MIC99 [8] of the same compound?
A: The MIC99 was 100 µM (≈ 52.9 µg/mL).

Q: What about the MIC99 [9] of the same compound?
A: The MIC99 was 215 µM (≈ 114 µg/mL).

Q: And the Activity [10]?
A: The Activity was “Dose-dependent effect”.

Q: What about the Activity [11] of the same compound?
A: The Activity was “inactive”.

Q: And the Activity [12]?
A: The Activity was “Active”.

Q: What about the Activity [13] of the same compound?
A: Its Activity is “Active”.

Q: What about the Activity [14] of the same compound?
A: The Activity was “Active”.

Q: What about the Activity [15] of the same compound?
A: Its Activity is “Active”.

Q: And the Activity [16]?
A: The Activity was “Active”.

Q: What about the Activity [17] of the same compound?
A: The Activity was “Dose-dependent effect”.

Q: And the Activity [18]?
A: The Activity was “Dose-dependent effect”.

Q: And the Km [19]?
A: Its Km is 24 µM.

Q: What about the Activity [20] of the same compound?
A: Its Activity is “Active”.

Q: And the Activity [21]?
A: Its Activity is “Active”.
